Assay outcomes as filed in PubChem BioAssay.
CHOP inhibitor – CHOP inhibition in unfolded protein response. CHO-K1 CHOP-promoter luciferase, tunicamycin-induced, 15-18 h. inhibition, % at 10 µM. actives 3.8% (n = 220,000). AID 2732;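 active = compounds that reduced the stress-induced luciferase reporter signal by more than about 70% of percent inhibition, limit read from the data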;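 also: 0% = tunicamycin plus vehicle and 100% = wells without tunicamycin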
iPSC survival up – increases survival of single human iPS cells; hiPSC single-cell survival, ATPlite luminescence; 100% = ROCK inhibitor wells, 0% = DMSO; survival enhancement, % at 20 µM; actives 0.044% (n = 360,000); AID 602274; in the data active = survival enhancement above about 18%;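 also: cells exposed to compounds for 16 hours before the ATP read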
XBP1 UPR activ – activators of adaptive arm of unfolded protein response (XBP1); CHO-XBP1 luciferase reporter, IRE1-XBP1 UPR activation, luminescence; percent of tunicamycin response, DMSO as zero; activation, % at 20 µM; actives 0.33% (n = 330,000);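 active = versus positive control, 20 µM dose yields 30% or more activation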;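 also: 100% = tunicamycin at 10 µg/mL and 0% = DMSO only wells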
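assay system = CHO-XBP1 luciferase reporter cells | amount = 1000 cells/well | buffer or medium = F12 plus 10% FBS | compound dosing = single point, 20 µM final compound, 1% DMSO | incubation = 16-18 h cell attachment at 37 °C, then 6 h compound exposure | detection = Steady-Glo luminescence read | controls = tunicamycin 10 µg/mL and vehicle-only wells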
UPR CHOP act – activators of apoptotic arm of unfolded protein response (CHOP); CHO-CHOP luciferase reporter, UPR activation, luminescence; percent of tunicamycin response over DMSO baseline; activation, % at 10 µM; actives 0.34% (n = 330,000); AID 449763;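 active = at 10 µM dose, activation of 40% or more, normalized to positive control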;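 also: 100% = tunicamycin at 10 µg/mL and 0% = DMSO alone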
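System: CHO-CHOP luciferase reporter cell line | Buffer or medium: F12 medium containing 10% fetal bovine serum | Doses: One dose, 10 µM in 0.5% DMSO | Times: 6 h compound exposure at 37 °C after overnight seeding | Signal: Luciferase luminescence | Read-out: % activation vs tunicamycin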
H9c2 protect – modulators protecting cardiomyocytes from myocardial damage. H9c2 cardiomyocytes, H2O2 injury protection, ATPLite, 2 h. protection from H2O2 cell death, % at 20 µM. actives 0.63% (n = 360,000). AID 588492;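 active = compounds giving at least 50% protection of heart cells from peroxide-induced death in the single-dose screen, raw or plate-pattern-corrected value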;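 also: 0% = DMSO wells with peroxide and 100% = DMSO wells without peroxide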
XBP1 UPR conf – adaptive UPR (XBP1) activation, confirmed. AID 485299. activation, % at 20 µM. CHO-XBP1 IRE1-XBP1 luciferase reporter, luminescence. shares compounds with XBP1 UPR activ. actives 63% (n = 1,000);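 active = reporter signal at least 30% of the positive control's activation in two or more of four replicate wells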;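 also: plate controls were DMSO negative control for no effect and tunicamycin 10 µg/mL positive control for full effect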
Numbers without * were called inactive. Many of the other results were omitted from the sample, so hits are more common in it than they were.

CCCN(CC(=O)Nc1ccccc1Br)CC(=O)Nc1ccc(F)c(F)c1F was read as CHOP inhibitor 47.1, iPSC survival up -1.2, XBP1 UPR activ -0.6, UPR CHOP act 2.1 and H9c2 protect -7.6.
Screening CCOC(=O)C1=C(O)/C(=C/c2cc(OC)c(OC)c(OC)c2)SC1=Nc1ccc(OC)cc1 returned CHOP inhibitor 31.4, iPSC survival up 0.2, XBP1 UPR activ 35.9*, UPR CHOP act 3.7, H9c2 protect 3.6 and XBP1 UPR conf 17.8.
`COC(=O)c1ccc2nc(-c3ccc(C#N)cc3)c(Cc3cccc(Cl)c3)n2c1` gave iPSC survival up 0.2.
Screening CCN(C(=O)COC(=O)c1ccccc1Cc1ccccc1)C1CCS(=O)(=O)C1 (stereo not given) returned iPSC survival up -0.3, XBP1 UPR activ -1.4, UPR CHOP act 1.0 and H9c2 protect 1.2.
CCn1c(/C=C/c2c(C)[nH]c3ccccc23)nc2ccccc2c1=O was read as CHOP inhibitor 94.4*, iPSC survival up -0.8, XBP1 UPR activ 215.7*, UPR CHOP act 31.7, H9c2 protect -13.4 and XBP1 UPR conf 81.0*.
Screening CCc1ccc(-c2cc(C(F)(F)F)n3nc(C(=O)Nc4cnn(Cc5ccc(C)cc5)c4)cc3n2)s1 returned CHOP inhibitor 3.8, iPSC survival up -1.0, XBP1 UPR activ 74.8*, UPR CHOP act 26.8, H9c2 protect -6.1 and XBP1 UPR conf 288.5*.
For COc1ccc(C(C(=O)NC2CCCC2)N(C(=O)c2snc(-c3ccc(F)cc3)c2N)c2cccc(F)c2)cc1 (stereo not given) the results were CHOP inhibitor 48.0, iPSC survival up -3.1, XBP1 UPR activ 36.7*, UPR CHOP act 14.2, H9c2 protect 8.5 and XBP1 UPR conf 15.9.
Screening CN(C)S(=O)(=O)c1ccc(N2CCCC2)c(C(=O)Nc2nccs2)c1 returned iPSC survival up -2.8, XBP1 UPR activ 59.7*, UPR CHOP act 5.5, H9c2 protect 5.3 and XBP1 UPR conf 68.5*.
`COc1ccc(OCC(=O)Sc2ccc(C)cc2)cc1` gave CHOP inhibitor 83.4*, iPSC survival up -2.5, XBP1 UPR activ 34.6*, UPR CHOP act 7.4, H9c2 protect 16.6 and XBP1 UPR conf 7.9.
Screening COc1ccc2oc(-c3ccc(C)c(NC(=O)c4ccc(N5CCOCC5)c([N+](=O)[O-])c4)c3)nc2c1 returned CHOP inhibitor 4.9, iPSC survival up -0.2, XBP1 UPR activ 119.2*, UPR CHOP act 8.2, H9c2 protect -3.8 and XBP1 UPR conf 140.0*.
Screening CCCn1c(N)c(N(CCOC)C(=O)CSc2cc(C)c3ccccc3n2)c(=O)[nH]c1=O returned iPSC survival up 0.6 and H9c2 protect -0.1.
For O=C(Nc1ccc(F)cc1)c1ccccc1F the results were CHOP inhibitor -42.3, iPSC survival up 0.6, XBP1 UPR activ 2.1, UPR CHOP act 3.0 and H9c2 protect -4.6.
